Test results reported in ChEMBL document CHEMBL3400107, “Synthesis, structure-activity relationships, and anticonvulsant activities of 2-amino-4H-pyrido[3,2-e][1,3]thiazin-4-one derivatives as orally active AMPA receptor antagonists” (Bioorg Med Chem, 2015).

Legend:
Neuron [1] = test: Inhibition of kainate-induced neurotoxicity in primary rat hippocampal neurons at 10 uM after 24 hrs by LDH assay; format: functional
In short: (§1)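 Hippocampal cultures from embryonic day 18–20 Wistar rats, used after 8 or 9 days in vitro. Compounds added together with 300 µM kainate. Neuronal injury measured 24 h later as LDH release into the medium. Values are IC50 (concentration for 50% inhibition) or percent inhibition at 10 µM.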

Neuron [2] = test: Inhibition of kainate-induced neurotoxicity in primary rat hippocampal neurons after 24 hrs by LDH assay; format: functional, cell-based; in short: as §1
Mus musculus = test: Anticonvulsant activity in po dosed ICR mouse assessed as protection from maximal electroshock-induced seizure measured after 60 mins post dose; format: functional; conditions: 1 h
In short: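 Compounds given orally to mice; 60 min later corneal electroshock applied (50 mA, 0.2 s, 50 Hz). Protection scored as absence of tonic extension. ED50 calculated by probit method, with 95% confidence intervals.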

[3] = AUC(infinity) in rat at 1 mg/kg, iv; format: ADME, organism-based; design: time infinity, dose 1 mg/kg, route intravenous; conditions: plasma
[4] = AUC(infinity) in rat at 1 mg/kg, po; format: ADME, organism-based; design: time infinity, dose 1 mg/kg, route oral; conditions: plasma
[5] = Total clearance in rat at 1 mg/kg, iv; format: ADME, organism-based; design: dose 1 mg/kg, route intravenous; conditions: in vivo
[6] = Volume of distribution at steady state in rat at 1 mg/kg, iv; format: ADME, organism-based; design: dose 1 mg/kg, route intravenous; conditions: in vivo, read-out: Vdss
[7] = Half life in rat at 1 mg/kg, iv; format: ADME, organism-based; design: dose 1 mg/kg, route intravenous; conditions: in vivo
[8] = Half life in rat at 1 mg/kg, po; format: ADME, organism-based; design: dose 1 mg/kg, route oral; conditions: in vivo
[9] = Cmax in rat at 1 mg/kg, po; format: ADME, organism-based; design: dose 1 mg/kg, route oral; conditions: in vivo
[10] = Tmax in rat at 1 mg/kg, po; format: ADME, organism-based; design: dose 1 mg/kg, route oral; conditions: in vivo
[11] = Oral bioavailability in rat at 1 mg/kg; format: ADME, organism-based; conditions: in vivo

| SMILES | inhibition at 10 µM (Neuron [1]) | IC50 (Neuron [2]) | further results |
| --- | --- | --- | --- |
| CN(c1ccccc1)c1nc(=O)c2cccnc2s1 | 43% | – | – |
| CN(c1cccnc1)c1nc(=O)c2cccnc2s1 | 18% | – | – |
| CN(c1nc(=O)c2cccnc2s1)C1CCCCC1 | 16% | – | – |
| Cc1ccccc1N(C)c1nc(=O)c2cccnc2s1 | 4% | – | – |
| Cc1ccc(N(C)c2nc(=O)c3cccnc3s2)cc1 | – | 10000 nM | – |
| CN(c1ccc(F)cc1)c1nc(=O)c2cccnc2s1 | – | 7200 nM | ED50 (Mus musculus): 15.3 mg/kg |
| CN(c1ccc(Cl)cc1)c1nc(=O)c2cccnc2s1 | – | 2000 nM | ED50 (Mus musculus): 7.4 mg/kg; AUC(0-inf) [3]: 542 ng·h/mL; AUC(0-inf) [4]: 472 ng·h/mL; clearance [5]: 30.8 mL/min/kg; Vd [6]: 1.18 L/kg; half-life [7]: 26.4 min; half-life [8]: 34.8 min; Cmax [9]: 425 ng/mL; Tmax [10]: 15 min; bioavailability [11]: 87.1% |
| CN(c1ccc(Br)cc1)c1nc(=O)c2cccnc2s1 | – | 1000 nM | ED50 (Mus musculus): 23.1 mg/kg |
| CN(c1ccc(C(F)(F)F)cc1)c1nc(=O)c2cccnc2s1 | – | 2000 nM | – |
| COc1ccc(N(C)c2nc(=O)c3cccnc3s2)cc1 | – | 3400 nM | – |
| CN(c1ccc(OC(F)(F)F)cc1)c1nc(=O)c2cccnc2s1 | – | 2100 nM | ED50 (Mus musculus): 25.2 mg/kg |
| CN(c1ccc([N+](=O)[O-])cc1)c1nc(=O)c2cccnc2s1 | 38% | – | – |
| CN(c1ccc(N)cc1)c1nc(=O)c2cccnc2s1 | 19% | – | – |
| CCOC(=O)c1ccc(N(C)c2nc(=O)c3cccnc3s2)cc1 | 29% | – | – |
| CN(c1ccc(C(=O)O)cc1)c1nc(=O)c2cccnc2s1 | 0% | – | – |
| CN(c1ccc(C2CCCCC2)cc1)c1nc(=O)c2cccnc2s1 | 29% | – | – |
| CN(c1ccc2c(c1)CCC2)c1nc(=O)c2cccnc2s1 | – | 1300 nM | – |

| SMILES | inhibition at 10 µM (Neuron [1]) | IC50 (Neuron [2]) | further results |
| --- | --- | --- | --- |
| CN(c1ccc2sccc2c1)c1nc(=O)c2cccnc2s1 | – | 400 nM | – |
| CCN(c1cccc(OC)c1)c1nc(=O)c2cccnc2s1 | – | 3800 nM | – |
| CCN(c1ccc(OC)cc1)c1nc(=O)c2cccnc2s1 | – | 2800 nM | – |
| CCN(c1ccc(OC)c(OC)c1)c1nc(=O)c2cccnc2s1 | 25% | – | – |
| CCN(c1ccc2c(c1)OCO2)c1nc(=O)c2cccnc2s1 | – | 400 nM | ED50 (Mus musculus): 38.9 mg/kg |
| CCN(c1ccc2c(c1)OCCO2)c1nc(=O)c2cccnc2s1 | – | 600 nM | – |
| CN(c1ccc(Cl)cc1)c1nc(=O)c2ccccc2s1 | – | 6500 nM | – |
| CN(c1ccc(Cl)cc1)c1nc(=O)c2sccc2s1 | – | 5400 nM | – |
| CN(c1ccc(Cl)cc1)c1nc(=O)c2ccncc2s1 | 4% | – | – |
| CN(c1ccc(Cl)cc1)c1nc(=O)c2cnccc2s1 | 2% | – | – |
| Cc1ccc2c(=O)nc(N(C)c3ccc(Cl)cc3)sc2n1 | 0% | – | – |
| CN(c1ccc(Cl)cc1)c1nc(=O)c2ccccc2o1 | 28% | – | – |
| Cl.O=c1[nH]c2cc(-n3ccnc3)c([N+](=O)[O-])cc2[nH]c1=O | – | – | ED50 (Mus musculus): > 100 mg/kg |
| C=CCN(c1ccc(C)cc1)c1nc(=O)c2cccnc2s1 | – | 9000 nM | – |
| CN(Cc1ccccc1)c1nc(=O)c2cccnc2s1 | 0% | – | – |
| CN(c1ccsc1)c1nc(=O)c2cccnc2s1 | 28% | – | – |
| CC(=O)N1N=C(c2ccc(N)cc2)c2cc3c(cc2C[C@H]1C)OCO3 [TALAMPANEL] | – | 6000 nM | ED50 (Mus musculus): 4.2 mg/kg |
